Values after ≈ are worked out from the molar mass of the structure shown.
Columns and labels:
[1] = test system: Mycobacterium tuberculosis; test: Antimicrobial activity against Mycobacterium tuberculosis H37Ra by microplate alamar blue assay; type: functional, organism-based
Plasmodium falciparum = test: Antiplasmodial activity against multidrug-resistant Plasmodium falciparum K1; type: functional, organism-based
How it was run: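 Parasites kept in continuous in vitro culture (Trager–Jensen method); activity assessed by a microculture radioisotope technique.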

Candida albicans = test: Antifungal activity against Candida albicans by XTT assay; type: functional, organism-based
Vero = test: Cytotoxicity against african green monkey Vero cells by sulforhodamine B assay; type: cell-based; settings: Chlorocebus sabaeus
How it was run: (§1)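 Cell lines used were KB (human oral epidermoid carcinoma), BC (human breast cancer), NCI-H187 (human small cell lung cancer) and Vero (African green monkey kidney fibroblasts). Cytotoxicity was read colorimetrically by the Skehan method, with ellipticine as the reference substance.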

KB = test: Cytotoxicity against human KB cells by sulforhodamine B assay; type: functional, cell-based; how it was run: as §1
[2] = Cytotoxicity against human BC1 cells by sulforhodamine B assay; type: functional, cell-based; how it was run: as §1
NCI-H187 = test: Cytotoxicity against human NCI-H187 cells by sulforhodamine B assay; type: functional, cell-based; how it was run: as §1

Structure (SMILES)	MIC [1] [µg/mL]	IC50 (Plasmodium falciparum) [µg/mL]	IC50 (Candida albicans) [µg/mL]	IC50 (Vero) [µg/mL]	IC50 (KB) [µg/mL]	IC50 [2] [µg/mL]	IC50 (NCI-H187) [µg/mL]	IC50 [1] [µg/mL]
C=C1CCC[C@@]2(C)CC3=C(C[C@@H]12)C(=O)C=CC3=O [CORDIACHROME B]	12.5 (≈ 51.6 µM)	1.5 (≈ 6.19 µM)	7.7 (≈ 31.8 µM)	1.7 (≈ 7.02 µM)	6 (≈ 24.8 µM)	6.4 (≈ 26.4 µM)	0.4 (≈ 1.65 µM)	–
NNC(=O)c1ccncc1 [ISONIAZID]	–	–	–	–	–	–	–	0.05 (≈ 0.365 µM)
C/C1=C/CC/C(C)=C/CC2=C(C1)C(=O)C=CC2=O [GLOBIFERIN]	6.2 (≈ 25.6 µM)	2.1 (≈ 8.67 µM)	> 20	> 50	> 20	> 20	0.5 (≈ 2.06 µM)	–
CO[C@H]1/C=C/O[C@@]2(C)Oc3c(C)c(O)c4c(O)c(c(/C=N/N5CCN(C)CC5)c(O)c4c3C2=O)NC(=O)/C(C)=C\C=C\[C@H](C)[C@H](O)[C@@H](C)[C@@H](O)[C@@H](C)[C@H](OC(C)=O)[C@@H]1C [RIFAMPIN]	–	–	–	–	–	–	–	0.0047 (≈ 0.00571 µM)
C/C(C=O)=C\CC/C(C)=C/Cc1cc(O)ccc1O [ALLIODORIN]	12.5 (≈ 48 µM)	3.1 (≈ 11.9 µM)	> 20	14.1 (≈ 54.2 µM)	12 (≈ 46.1 µM)	10.3 (≈ 39.6 µM)	2.2 (≈ 8.45 µM)	–
C[C@@H]1[C@H](O)[C@@H](C)/C=C/C=C/C=C/C=C/C=C/C=C/C=C/[C@H](O[C@@H]2O[C@H](C)[C@@H](O)[C@H](N)[C@@H]2O)C[C@@H]2O[C@](O)(C[C@@H](O)C[C@@H](O)[C@H](O)CC[C@@H](O)C[C@@H](O)CC(=O)O[C@H]1C)C[C@H](O)[C@H]2C(=O)O [AMPHOTERICIN B]	–	–	0.08 (≈ 0.0866 µM)	–	–	–	–	–
C/C(C=O)=C\CCC1(C)C=Cc2cc(O)ccc2O1 (stereo not drawn) [ELAEAGIN]	12.5 (≈ 48.4 µM)	3.6 (≈ 13.9 µM)	> 20	20 (≈ 77.4 µM)	> 20	> 20	6.1 (≈ 23.6 µM)	–
C=C[C@]1(C)Cc2c(OC(C)=O)ccc(OC(C)=O)c2C[C@@H]1C(=C)C	25 (≈ 76.1 µM)	0.4 (≈ 1.22 µM)	> 20	7.3 (≈ 22.2 µM)	8.5 (≈ 25.9 µM)	9.2 (≈ 28 µM)	5.1 (≈ 15.5 µM)	–
C[C@H]1[C@@H](O)O[C@@H]2O[C@@]3(C)CC[C@H]4[C@H](C)CC[C@@H]1[C@@]24OO3 [ARTENIMOL]	–	0.0012 (≈ 0.00422 µM)	–	–	–	–	–	–
Cc1c2ccncc2c(C)c2c1[nH]c1ccccc12 [ELLIPTECINE]	–	–	–	–	–	0.2 (≈ 0.812 µM)	0.3 (≈ 1.22 µM)	–
CC(C)=CCCC1(C)C=Cc2cc(O)ccc2O1 (stereo not drawn) [CORDIACHROMENE A]	12.5 (≈ 51.2 µM)	> 20	11.2 (≈ 45.8 µM)	> 50	> 20	> 20	> 20	–
C=C[C@]1(C)Cc2c(OC(=O)c3ccccc3)ccc(OC(=O)c3ccccc3)c2C[C@@H]1C(=C)C	200 (≈ 442 µM)	> 20	> 20	> 50	> 20	> 20	> 20	–
NC[C@H]1O[C@H](O[C@H]2[C@H](O)[C@@H](O[C@H]3O[C@H](CO)[C@@H](O)[C@H](N)[C@H]3O)[C@H](N)C[C@@H]2N)[C@H](O)[C@@H](O)[C@@H]1O [KANAMYCIN]	–	–	–	–	–	–	–	2.5 (≈ 5.16 µM)
C=C[C@@]1(C)CC2=C(C[C@H]1C(=C)C)C(=O)C=CC2=O [Cordiachrome C]	1.5 (≈ 6.19 µM)	0.2 (≈ 0.825 µM)	4.6 (≈ 19 µM)	1.4 (≈ 5.78 µM)	1.5 (≈ 6.19 µM)	1.8 (≈ 7.43 µM)	0.2 (≈ 0.825 µM)	–
